ChEMBL document CHEMBL5712901, “DOT1L inhibition blocks multiple myeloma cell proliferation by suppressing IRF4-MYC signaling” (2019)
Calls of active or inactive are those of the source. No cut-off for these calls is given here.

Experiments:
MM1.S [1] = test: Induction of cell cycle arrest in human MM1.S cells assessed as decrease in accumulation of cells at S phase at 1 uM for 6 days; type: functional, cell-based; conditions: time 6.0 day
Method in brief: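 Flow cytometric cell cycle analysis of RPMI-8226 and MM.1S cells treated with 1 μM DOT1L inhibitor or DMSO for 6 days. Sub-G1, G0-G1 and S phase populations scored. Summary is from 3 replications, mean ± SEM.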

MM1.S [2] = test: Induction of apoptosis in human MM1.S cells assessed as early apoptotic cells at 1 uM for 3 days by annexin-V based propidium iodide staining based flow cytometric analysis (reference value: 5.51%); type: functional; conditions: time 3 day
RPMI-8226 [3] = test: Effect on human RPMI-8226 cells assessed as change in IRF4 mRNA level at 1 uM for 3 days by ChIP-qPCR analysis; type: functional, cell-based; conditions: time 3.0 day
Method in brief: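 ChIP-qPCR for H3K79me2 at IRF4-MYC signaling genes after 1 μM inhibitor or DMSO for 3 days. Signal normalized to input DNA. An intergenic region 28 kb upstream of KLF2 served as negative control. Mean of 3 replications ± SEM.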

MM1.S [4] = test: Upregulation of IFN in human MM1.S cells assessed as increase in IFIT1 gene at 1 uM for 6 days by qRT-PCR analysis; type: functional, cell-based; conditions: time 6.0 day
MM1.S [5] = test: Upregulation of IFN in human MM1.S cells assessed as increase in ISG15 gene at 1 uM for 6 days by qRT-PCR analysis; type: functional, cell-based; conditions: time 6.0 day
MM1.S [6] = test: Upregulation of IFN in human MM1.S cells assessed as increase in IFI44 gene at 1 uM for 6 days by qRT-PCR analysis; conditions: time 6.0 day
KMS-12-PE = test: Antiproliferative activity against human KMS-12-PE cells treated upto 14 days with replacement of fresh medium containing drug every 3 to 4 days by cell counting kit-8 method; type: functional, cell-based; conditions: time <= 14.0 day
Method in brief: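 Screen of histone methylation modifier inhibitors in 6-well plates at 3 × 10^4 to 1 × 10^5 cells/well. Drug at 1 μM or DMSO for up to 14 days, with medium and drug refreshed every 3-4 days. CCK-8 read on days 3-4 and 11-14. Values normalized to DMSO; mean of 5 replications ± SEM; unpaired two-sided t-test.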

KMS-12-BM = test: Upregulation of DOT1L in human KMS-12-BM cells by qRT-PCR analysis; type: functional, cell-based
Method in brief: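 Basal DOT1L transcript in untreated myeloma cell lines measured by qRT-PCR, normalized to ACTB; mean of 3 replicates with SEM.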

RPMI-8226 [7] = test: Upregulation of AIF1 gene in human RPMI-8226 cells at 1 uM for 6 days by; type: functional, cell-based; conditions: time 6.0 day
RPMI-8226 [8] = test: Upregulation of BMF gene in human RPMI-8226 cells at 1 uM for 6 days by; type: functional, cell-based; conditions: time 6.0 day
RPMI-8226 [9] = test: Upregulation of CARD6 gene in human RPMI-8226 cells at 1 uM for 6 days by; type: functional, cell-based; conditions: time 6.0 day
RPMI-8226 [10] = test: Upregulation of COL16A1 gene in human RPMI-8226 cells at 1 uM for 6 days by; type: functional, cell-based; conditions: time 6.0 day
Method in brief: (§1)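 Human myeloma lines RPMI-8226 and MM.1S exposed to 1 μM DOT1L inhibitor, or DMSO, for 6 days. Whole-genome expression profiled on gene expression microarray.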

RPMI-8226 [11] = test: Upregulation of EMID1 gene in human RPMI-8226 cells at 1 uM for 6 days by; type: functional, cell-based; conditions: time 6.0 day; method in brief: as §1
RPMI-8226 [12] = test: Upregulation of GPD2 gene in human RPMI-8226 cells at 1 uM for 6 days by; type: functional, cell-based; conditions: time 6.0 day; method in brief: as §1
RPMI-8226 [13] = test: Upregulation of HLA-DRB5 gene in human RPMI-8226 cells at 1 uM for 6 days by; type: functional, cell-based; conditions: time 6.0 day
RPMI-8226 [14] = test: Upregulation of IFITM1 gene in human RPMI-8226 cells at 1 uM for 6 days by; type: functional, cell-based; conditions: time 6.0 day
RPMI-8226 [15] = test: Upregulation of IGFBP6 gene in human RPMI-8226 cells at 1 uM for 6 days by; type: functional, cell-based; conditions: time 6.0 day
RPMI-8226 [16] = test: Upregulation of NXF3 gene in human RPMI-8226 cells at 1 uM for 6 days by; type: functional, cell-based; conditions: time 6.0 day
RPMI-8226 [17] = test: Upregulation of POPDC2 gene in human RPMI-8226 cells at 1 uM for 6 days by; type: functional, cell-based; conditions: time 6.0 day
RPMI-8226 [18] = test: Upregulation of PTGER4 gene in human RPMI-8226 cells at 1 uM for 6 days by; type: functional, cell-based; conditions: time 6.0 day
RPMI-8226 [19] = test: Upregulation of RAPGEF2 gene in human RPMI-8226 cells at 1 uM for 6 days by; type: functional, cell-based; conditions: time 6.0 day
RPMI-8226 [20] = test: Upregulation of TP53I3 gene in human RPMI-8226 cells at 1 uM for 6 days by; type: functional, cell-based; conditions: time 6.0 day
MM1.S [21] = test: Upregulation of AMY1C gene in human MM1.S cells at 1 uM for 6 days by; type: functional, cell-based; conditions: time 6.0 day
MM1.S [22] = test: Upregulation of APH1B gene in human MM1.S cells at 1 uM for 6 days by; type: functional, cell-based; conditions: time 6.0 day
MM1.S [23] = test: Upregulation of BHLHE22 gene in human MM1.S cells at 1 uM for 6 days by; type: functional, cell-based; conditions: time 6.0 day
MM1.S [24] = test: Upregulation of CCL2 gene in human MM1.S cells at 1 uM for 6 days by; type: functional, cell-based; conditions: time 6.0 day
MM1.S [25] = test: Upregulation of CCR5 gene in human MM1.S cells at 1 uM for 6 days by; type: functional, cell-based; conditions: time 6.0 day
MM1.S [26] = test: Upregulation of CHRNA6 gene in human MM1.S cells at 1 uM for 6 days by; type: functional, cell-based; conditions: time 6.0 day
MM1.S [27] = test: Upregulation of CLIP2 gene in human MM1.S cells at 1 uM for 6 days by; type: functional, cell-based; conditions: time 6.0 day; method in brief: as §1
MM1.S [28] = test: Upregulation of CPED1 gene in human MM1.S cells at 1 uM for 6 days by; type: functional, cell-based; conditions: time 6.0 day; method in brief: as §1
MM1.S [29] = test: Upregulation of CXCL12 gene in human MM1.S cells at 1 uM for 6 days by; type: functional, cell-based; conditions: time 6.0 day; method in brief: as §1
MM1.S [30] = test: Upregulation of FAM200B gene in human MM1.S cells at 1 uM for 6 days by; type: functional, cell-based; conditions: time 6.0 day; method in brief: as §1
MM1.S [31] = test: Upregulation of HLA-DMA gene in human MM1.S cells at 1 uM for 6 days by; type: functional, cell-based; conditions: time 6.0 day; method in brief: as §1
MM1.S [32] = test: Upregulation of IQCE gene in human MM1.S cells at 1 uM for 6 days by; type: functional, cell-based; conditions: time 6.0 day
MM1.S [33] = test: Upregulation of MS4A4A gene in human MM1.S cells at 1 uM for 6 days by; type: functional, cell-based; conditions: time 6.0 day
MM1.S [34] = test: Upregulation of PRDM8 gene in human MM1.S cells at 1 uM for 6 days by; type: functional, cell-based; conditions: time 6.0 day
MM1.S [35] = test: Upregulation of RAPGEF2 gene in human MM1.S cells at 1 uM for 6 days by; type: functional, cell-based; conditions: time 6.0 day
MM1.S [36] = test: Upregulation of SAP30L gene in human MM1.S cells at 1 uM for 6 days by; type: functional, cell-based; conditions: time 6.0 day
MM1.S [37] = test: Upregulation of SOAT2 gene in human MM1.S cells at 1 uM for 6 days by; type: functional, cell-based; conditions: time 6.0 day
RPMI-8226 [38] = test: Effect on human RPMI-8226 cells assessed as change in Myc mRNA level at 1 uM for 6 days by qRT-PCR analysis; conditions: time 6.0 day
RPMI-8226 [39] = test: Effect on human RPMI-8226 cells assessed as change in IRF4 mRNA level at 1 uM for 6 days by qRT-PCR analysis; conditions: time 6.0 day

Structure (SMILES): CC(C)N(C[C@H]1O[C@@H](n2cnc3c(N)ncnc32)[C@H](O)[C@@H]1O)[C@H]1C[C@@H](CCc2nc3cc(C(C)(C)C)ccc3[nH]2)C1 [PINOMETOSTAT]
- Activity (MM1.S [1]): Active
- Activity (MM1.S [2]): 3.11%
- Activity (RPMI-8226 [3]): Active
- Activity (MM1.S [4]): Active
- Activity (MM1.S [5]): Active
- Activity (MM1.S [6]): Active

Structure (SMILES): CC(C)N(CCCNC(=O)Nc1ccc(C(C)(C)C)cc1)C[C@H]1O[C@@H](n2cc(Br)c3c(N)ncnc32)[C@H](O)[C@@H]1O
- Activity (KMS-12-PE): inactive
- Activity (KMS-12-BM): Active
- Activity (RPMI-8226 [7]): Active
- Activity (RPMI-8226 [8]): Active
- Activity (RPMI-8226 [9]): Active
- Activity (RPMI-8226 [10]): Active
- Activity (RPMI-8226 [11]): Active
- Activity (RPMI-8226 [12]): Active
- Activity (RPMI-8226 [13]): Active
- Activity (RPMI-8226 [14]): Active
- Activity (RPMI-8226 [15]): Active
- Activity (RPMI-8226 [16]): Active
- Activity (RPMI-8226 [17]): Active
- Activity (RPMI-8226 [18]): Active
- Activity (RPMI-8226 [19]): Active
- Activity (RPMI-8226 [20]): Active
- Activity (MM1.S [21]): Active
- Activity (MM1.S [22]): Active
- Activity (MM1.S [23]): Active
- Activity (MM1.S [24]): Active
- Activity (MM1.S [25]): Active
- Activity (MM1.S [26]): Active
- Activity (MM1.S [27]): Active
- Activity (MM1.S [28]): Active
- Activity (MM1.S [29]): Active
- Activity (MM1.S [30]): Active
- Activity (MM1.S [31]): Active
- Activity (MM1.S [32]): Active
- Activity (MM1.S [33]): Active
- Activity (MM1.S [34]): Active
- Activity (MM1.S [35]): Active
- Activity (MM1.S [36]): Active
- Activity (MM1.S [37]): Active
- Activity (RPMI-8226 [38]): Active
- Activity (RPMI-8226 [39]): Active
